Laboratory results from ChEMBL document CHEMBL1121412, “Synthesis and anticancer activity of nitrosourea derivatives of phensuximide” (1980).

How the values were obtained:
Mus musculus [1] = assay: Tested for cures, represents a 30-day survival, ratio of treated and control was reported; dose range ip 200-12.5 mg/kg; type: functional
Mus musculus [2] = assay: Toxicity against mouse L1210 Leukemia as number of animals survived/number of animals treated at the Optimal dose of 200 mg/kg; 6/6, dose range ip 200-12.5 mg/kg.; type: functional; settings: route intraperitoneal
Mus musculus [3] = assay: Animal weight difference at the Optimal dose of 100 mg/kg against mouse L1210 Leukemia; dose range ip 200-12.5 mg/kg; type: functional; settings: route intraperitoneal
Mus musculus [4] = assay: Animal weight difference at the Optimal dose of 12.0 mg/kg against Ependymoblastoma Tumor; dose range 12-0.75 mg/kg; type: functional
Mus musculus [5] = assay: Toxicity against Ependymoblastoma Tumor number of animals survived/number of animals treated at the Optimal dose of 12.0 mg/kg; dose range 12-0.75 mg/kg; type: functional
In short: (§1)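 Mouse ependymoblastoma implanted intracerebrally to test CNS antitumour activity. Groups of 10 mice were dosed on days 1-5 over the stated dose range. Toxicity is scored as survivors on day 5 after the first injection. Activity is given as % T/C at the optimum dose, and a cure is defined as 30-day survival.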

Mus musculus [6] = assay: Animal weight difference at the Optimal dose of 25 mg/kg against mouse L1210 Leukemia; dose range ip 50-6.25 mg/kg; settings: route intraperitoneal
Mus musculus [7] = assay: Toxicity against mouse L1210 Leukemia as number of animals survived/number of animals treated at the Optimal dose of 25 mg/kg; 6/6, dose range ip 50-6.25 mg/kg.; settings: route intraperitoneal
Mus musculus [8] = assay: Tested for cures, represents a 30-day survival, ratio of treated and control was reported; dose range ip 50-6.25 mg/kg; type: functional
Mus musculus [9] = assay: Tested for cures, represents a 30-day survival, ratio of treated and control against Ependymoblastoma Tumor was reported; dose range 12-0.75 mg/kg; type: functional; in short: as §1
[10] = test system: L1210 leukemia (Mus musculus); assay: Tested for cures, represents a 30-day survival, ratio of treated and control against L1210 leukemia was reported; dose range ip 400-12.5 mg/kg
Mus musculus [11] = assay: Animal weight difference at the Optimal dose of 200 mg/kg against mouse L1210 Leukemia; dose range ip 400-12.5 mg/kg; type: functional; settings: route intraperitoneal
Mus musculus [12] = assay: Toxicity against mouse L1210 Leukemia as number of animals survived/number of animals treated at the Optimal dose of 200 mg/kg; 5/6, dose range ip 400-12.5 mg/kg.; type: functional; settings: route intraperitoneal
Mus musculus [13] = assay: Toxicity against mouse L1210 Leukemia as number of animals survived/number of animals treated at the Optimal dose of 100 mg/kg; 6/6, dose range ip 200-12.5 mg/kg; type: functional; settings: route intraperitoneal
Mus musculus [14] = assay: Toxicity against mouse L1210 Leukemia as number of animals survived/number of animals treated at the Optimal dose of 50 mg/kg; 6/6, dose range ip 400-12.5 mg/kg.; type: functional; settings: route intraperitoneal
Mus musculus [15] = assay: Animal weight difference at the Optimal dose of 50 mg/kg against mouse L1210 Leukemia; dose range ip 400-12.5 mg/kg.; settings: route intraperitoneal
Mus musculus [16] = assay: Tested for cures, represents a 30-day survival, ratio of treated and control was reported; dose range ip 400-12.5 mg/kg.; type: functional
Mus musculus [17] = assay: Toxicity against Ependymoblastoma Tumor number of animals survived/number of animals treated at the Optimal dose of 16.0 mg/kg; dose range 16-2 mg/kg
Mus musculus [18] = assay: Animal weight difference at the Optimal dose of 16.0 mg/kg against Ependymoblastoma Tumor; dose range 16-2 mg/kg
Mus musculus [19] = assay: Tested for cures, represents a 30-day survival, ratio of treated and control against Ependymoblastoma Tumor was reported; dose range 16-2 mg/kg; type: functional; in short: as §1

CCN(N=O)C(=O)Nc1ccc(C2CC(=O)N(C)C2=O)cc1 (stereo unspecified)
T/C (Mus musculus [1]): 126% | Ratio (Mus musculus [2]): 6 | T-C (Mus musculus [3]): -3.8 g

CN1C(=O)CC(c2ccc(NC(=O)N(CCCl)N=O)cc2)C1=O (stereo unspecified)
T-C (Mus musculus [4]): -3.8 g | Ratio (Mus musculus [5]): 9 | T-C (Mus musculus [6]): -4.6 g | Ratio (Mus musculus [7]): 6 | T/C (Mus musculus [8]): 196% | T/C (Mus musculus [9]): 240%

CCCCN(N=O)C(=O)Nc1ccc(C2CC(=O)N(C)C2=O)cc1 (stereo unspecified)
T/C [10]: 120% | T-C (Mus musculus [11]): -2.8 g | Ratio (Mus musculus [12]): 5

CN(N=O)C(=O)Nc1ccc(C2CC(=O)N(C)C2=O)cc1 (stereo unspecified)
Ratio (Mus musculus [13]): 6 | T/C (Mus musculus [1]): 127% | T-C (Mus musculus [3]): -1.2 g

CCCN(N=O)C(=O)Nc1ccc(C2CC(=O)N(C)C2=O)cc1 (stereo unspecified)
Ratio (Mus musculus [14]): 6 | T-C (Mus musculus [15]): 0.8 g | T/C (Mus musculus [16]): 109%

O=NN(CCCl)C(=O)NCCCl [CARMUSTINE]
Ratio (Mus musculus [17]): 10 | T-C (Mus musculus [18]): -3.4 g | T/C (Mus musculus [19]): 300%
